Assay results of several laboratories.
Protocols differ between the studies behind these lines.
Effect on: enzyme activity
Action: inhibitor
PDGFRA: Platelet-derived growth factor receptor alpha (PDGFRA, Homo sapiens, UniProt P16234)
PDGFRA D842V: Platelet-derived growth factor receptor alpha (PDGFRA, Homo sapiens, UniProt P16234, D842V)
PDGFRA V561D: Platelet-derived growth factor receptor alpha (PDGFRA, Homo sapiens, UniProt P16234, V561D)

CNC(=O)c1cc(Oc2ccc(NC(=O)Nc3ccc(Cl)c(C(F)(F)F)c3)cc2)ccn1 — inhibition (PDGFRA; 0.3 µM): 35%
CNCc1ccc(-c2cc(-c3nc(-c4ccc(S(=O)(=O)C(C)C)cc4)cnc3N)on2)cc1 — inhibition (PDGFRA; 2 µM): 9%
COc1cc(-c2cc(-c3ccc(N4CCNCC4)cc3)cnc2N)cc(OC)c1OC — inhibition (Platelet-derived growth factor receptor alpha (PDGFRA, Homo sapiens, UniProt P16234, T674I); 0.1 µM): 2%
CN1CC(Oc2cnc(C#N)cc2-c2ccn3nc(NC(=O)C4CC4)cc3c2)C1 — inhibition (PDGFRA; 1 µM): 4%
CC/C(=N\NC(=O)NCc1cccc(O)c1)c1ccc(O)c(C)c1O — inhibition (PDGFRA D842V; 0.1 µM): 1.1%
CNC(=O)c1cc2c(Oc3ccc(NC(=O)C4(C(=O)Nc5ccc(F)cc5)CC4)cc3)ccnc2cc1OC — inhibition (PDGFRA D842V; radiometric; 1 µM): 73%
COc1cc2ncnc(Nc3ccc(Oc4ccccc4)cc3C)c2cc1OC — inhibition (PDGFRA V561D; 1 µM): 20%
O=C(CSc1nc2nccnc2c(=O)n1CCc1ccccc1)Nc1nccs1 — inhibition (PDGFRA; 10 µM): 16%
COc1cc2nccc(Oc3ccc(NC(=O)c4c5n(n(-c6ccc(F)cc6)c4=O)CCCC5)cc3)c2cc1OC — inhibition (PDGFRA; 0.1 µM): 30%
COc1cc2ncnc(Nc3ccc(Oc4ccccc4)c(C)c3C)c2cc1OC — inhibition (PDGFRA V561D; 1 µM): 7%
